Measured values taken from ChEMBL document CHEMBL4513216, “Probing the Open Global Health Chemical Diversity Library for Multistage-Active Starting Points for Next-Generation Antimalarials” (ACS Infect Dis, 2020).

Assay: Toxicity liver stage against HepG2, at 10uM
Format: cell-based
Parameters: test concentration 10 uM, cell line HepG2-A16-CD81EGFP
Settings: human, HepG2-A16-CD81EGFP cells; read-out: INHIBITION
In short: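 Uninfected HepG2-A16-CD81EGFP cells, 3 × 10^3 per well, 1536-well, plated on prespotted compound at 10 μM final, parasite-free screening media added to match infected plates; puromycin 10 μM positive, DMSO 0.5% negative; run in parallel with 48 h PbLuc assay at 37 °C, 5% CO2; viability by CellTiter-Glo luminescence, normalized to controls.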

| Compound | cytotoxicity at 10 µM |
| --- | --- |
| CC(=O)N1C[C@@H](F)[C@@H](OCc2nc3cc(C)c(C)cc3[nH]2)C1 | 1.77% |
| Nc1nc(SCc2ccc3c(c2)OCO3)ns1 | -0.681% |
| NCC(=O)N1CCC(c2ccnc(Nc3cc(C(F)(F)F)ccn3)n2)C1 (stereo not drawn) | 9.83% |
| CN1CCOC(CN(C(=O)Cc2ccccc2F)c2nccs2)C1 (stereo not drawn) | -11.7% |
| CC(=O)N1CCO[C@@H]2CN(S(=O)(=O)C3CC3)C[C@@H]2C1 | -104% |
| O=C(Cc1ccc2c(c1)OCCO2)NC1CC1 | -11.2% |
| CC(C)n1c(=O)[nH]c2cn(-c3ccccc3)c(=O)n21 | -7.01% |
| CC(NC(=O)c1cccc[n+]1[O-])C1CC1 (stereo not drawn) | 5.31% |
| COc1ccccc1-c1cc(C(=O)N2CCCC2)c2cnn(C)c2n1 | 9.4% |
| COc1cc(N2C[C@H]3CCC[C@@H](CN4CCCC4)[C@H]3C2)ncn1 | -79% |
| CC(C)NC1CC2(CCNCC2)c2cc(F)ccc21 (stereo not drawn) | -9.05% |
| CC(C)NC(=O)c1ccc2c(c1)nc1n2CCN(c2ccccc2)C1 | -3.99% |
| Cc1n[nH]c(C)c1NC(=O)CN1CCCC1c1noc(C(C)C)n1 (stereo not drawn) | 6.45% |
| CN(C)C(=O)C1CCCN1CCCNC(=O)c1ccccc1Cl (stereo not drawn) | -8.27% |
| CC(O)CN1CCC(CNCc2cccc(OC(F)(F)F)c2)CC1 (stereo not drawn) | -7.95% |
| COc1ncc(C(=O)NCc2ccc(Br)cc2)cn1 | 48.6% |
| CCS(=O)(=O)NCCCn1ncc2c(C)cccc21 | 6.8% |
| CCn1nnnc1-c1cccc(NC(N)=O)c1 | 8.92% |
| O=C(CNc1cc(F)ccc1OCC1CCCO1)N1CCOCC1 (stereo not drawn) | -12.6% |
| CCOCCC(=O)N1CCc2cccc(S(=O)(=O)N3CCOCC3)c2C1 | -7.41% |
| COc1ccc(CNc2ncc(-c3cc(C)no3)c(C(C)C)n2)cc1 | 2.73% |
| CCn1nc(C)cc1C(=O)OCCNC(=O)c1ccccc1 | 1.44% |
| Cc1nn(C)c(N2CCOCC2)c1CNCc1ccc(C(C)O)cc1 (stereo not drawn) | -4.93% |

| Compound | cytotoxicity at 10 µM |
| --- | --- |
| CC[C@H](Cn1ncc2ccccc2c1=O)NC(=O)c1cnc(C)cn1 | 5.98% |
| Cc1ccnc(N2CCC(NCCOc3ccccc3)CC2)n1 | -1.21% |
| CCOCC1CN(Cc2ccccn2)Cc2nn(CC3CC3)cc21 (stereo not drawn) | -0.966% |
| CN(Cc1ccccn1)C1CCCN(Cc2noc(C3CC3)n2)C1 (stereo not drawn) | 1.82% |
| Cc1noc(C)c1CN1CC2(CCN(C(=O)c3cccn3C)C2)CC1=O (stereo not drawn) | 6.53% |
| Cc1ccc(CN2CC[C@H]3CO[C@H](CN4CCN(C)CC4)[C@H]3C2)o1 | -118% |
| CN1CC2(CCCN(Cc3nnc(-c4ccco4)o3)CC2)OC1=O (stereo not drawn) | -6.12% |
| CCC(=O)N1CCc2[nH]cnc2C12CCN(C1CCOCC1)CC2 | -6.47% |
| CCn1cc(CNC2CCN(c3cccc(C)c3C)CC2)cn1 | -9.99% |
| O=C(Cc1ccc2c(c1)CCO2)Nc1cccnc1-n1cncn1 | 3.94% |
| COc1ccc(-c2csc3c2c(N)nc(=O)n3CCN(C)C)cc1 | -49.9% |
| CNCc1cc(F)ccc1Oc1ccc(F)cc1 | -1% |
| CCn1cc(C(=O)N2CCOCC2)cn1 | 0.805% |
| CCOC(=O)N(C)C1CCN(Cc2cnc3ccccn23)CC1 | 18.1% |
| CCn1c(CC2CCN(C(=O)C3CCOC3)CC2)nn(C)c1=O (stereo not drawn) | -18% |
| COc1cccc2c(=O)n(C3CCCNC3)cnc12 (stereo not drawn) | -42.4% |
| CCCn1cc(C(=O)NCCc2ccncc2)c(C)n1 | 11.2% |
| CN(CCc1ccccc1)c1cnn(CC(=O)N2CCOCC2)c(=O)c1 | 1.77% |
| CNc1nc(CNC(=O)Nc2cccc(CC(F)(F)F)c2)cs1 | -9.77% |
| O=C(NCCO)NCC(c1ccccc1)N1CCc2sccc2C1 (stereo not drawn) | 1.96% |
| CCc1ncncc1C(=O)N1CCCN(Cc2ccc(C)cc2)CC1 | -0.611% |
| Cc1nc2c(Nc3ccc(C#N)cc3)nc(N)nc2n1C | 1.88% |
| Cn1cnc2c1CCN(CCS(=O)(=O)c1ccc(Cl)cc1)C2 | -6.67% |

| Compound | cytotoxicity at 10 µM |
| --- | --- |
| O=C(Cc1cccs1)N1C[C@@H]2COC[C@]2(COCc2cccnc2)C1 | -2.8% |
| CCOc1ccc(C2SCC(=O)Nc3c2c(=O)[nH]n3C(C)C)cc1 (stereo not drawn) | 8.68% |
| CCc1nnsc1-c1nc(C(C)C)nn1-c1ccc2c(c1)OCO2 | -9.69% |
| Cc1csc(CNC(=O)NC2CCCN(S(C)(=O)=O)C2)n1 (stereo not drawn) | -6.3% |
| CCOC(=O)COC1CCN(C(C)=O)CC(=O)N(C)c2ccccc21 (stereo not drawn) | 7.45% |
| CCc1ncc(C(=O)N2CCCC2Cn2cccn2)s1 (stereo not drawn) | -9.67% |
| Fc1ccc(N2CCCN(c3ccc(Cn4ccnc4)cn3)CC2)cc1 | 26.2% |
| O=C1CCSCC(C(=O)N2CCCC2)N1 (stereo not drawn) | -9.83% |
| CC(C)(C)n1nnnc1CN(Cc1ccccc1)Cc1ccccc1Cl | 8.56% |
| CC(O)CN1CCN(C(=O)c2cnn(-c3ccccc3F)c2)CC1 (stereo not drawn) | -6.81% |
| CC(CCN1CCCn2nc(CNS(C)(=O)=O)cc2C1)c1ccccc1 (stereo not drawn) | 8.85% |
| CCOC(=O)c1ccc(NC(=O)c2c(O)nc3c(c2O)CCCC3)cc1 | 8.46% |
| Cc1nn(C)c(C)c1C1CCCN1C(=O)c1ccc2nnc(C)n2c1 (stereo not drawn) | -12.2% |
| Cn1cc(-c2c(C#N)c(N)nc3c2CCc2[nH]ccc2-3)cn1 | -4.37% |
| CNC(=O)c1cc(C)ccc1NCc1cn2cc(C)ccc2n1 | 8.45% |
| COC(=O)NCC(=O)N1CCCC1c1nc(-c2ccccc2F)c[nH]1 (stereo not drawn) | 8.01% |
| O=C1CN(C(=O)C2CCCOC2)CCN1Cc1ccc(Cl)cc1 (stereo not drawn) | -152% |
| COc1cccc(COC(C)C(=O)NCc2nnc3n2CCC3)c1 (stereo not drawn) | 8.67% |
| CCc1ccc(CCC(=O)N2CCOCC2c2ncon2)cc1 (stereo not drawn) | -3.78% |
| CCn1cc(-c2cc(-c3cc(CN(C)C)cs3)nc(N)c2C#N)c(C)n1 | 0.184% |
| Cc1cc(C)nc(C2CCN(C3CCCCC3)C2)n1 (stereo not drawn) | 7.33% |
| CCOCCNc1nc(C2CCCC2)nc2c1cnn2C | -11% |
| CCOc1ccc(C(=O)N2CCCC2c2c(C)nn(C)c2OC)cn1 (stereo not drawn) | 2.63% |

| Compound | cytotoxicity at 10 µM |
| --- | --- |
| CC(C)(NCC(=O)NCCC#N)c1ccc2c(c1)OCCO2 | -4.03% |
| Cc1ccc(C(C)NC(=O)N2CCCN(CC(F)F)CC2)s1 (stereo not drawn) | 3.44% |
| CC(NS(C)(=O)=O)C(=O)N1CCCN(Cc2cscn2)CC1 (stereo not drawn) | -5.95% |
| CN1CCN(C(=O)Cc2csc(-c3ccsc3)n2)C(c2ccccc2)C1 (stereo not drawn) | -8.38% |
| O=C1CCCN1Cc1nnc2n1CCN(Cc1ccco1)C2 | 0.686% |
| CC1CCN(c2ccc3c(-c4ncc(C(=O)O)s4)noc3c2)CC1 | 2.13% |
| c1ccc(CCCN2CCCC2Cn2cncn2)cc1 (stereo not drawn) | -0.121% |
| Cc1ccc(C(=O)N2C[C@H](OCC3CCOCC3)[C@H]3OCCC[C@H]32)o1 | -0.714% |
| Cc1oc(C(=O)Nc2ccccc2F)cc1S(N)(=O)=O | -1.07% |
| Cc1cc(N(C)C)nc(N2CCCC2c2cccnc2)n1 (stereo not drawn) | -14.1% |
| CCN1CC(C(=O)NC(C)(C)CC(C)(C)C)CC1=O (stereo not drawn) | -4.72% |
| Cc1ccc(NCc2ncc(C(C)(C)C)o2)c(Cl)c1 | -15.4% |
| Cc1nn(C)c(Cl)c1C1CCCN1C(=O)c1ccncc1 (stereo not drawn) | -11.2% |
| CN(Cc1ccccn1)C(=O)c1ccc2c(c1O)OC(C)(C)C2 | -11.8% |
| CC(C(=O)Nc1ccc(N2CCCC2)nc1)n1ccnc1 (stereo not drawn) | -8.53% |
| OCC1CCCN1c1cc(NCc2cccs2)ncn1 (stereo not drawn) | -5.62% |
| O=C(CN1CCSC2(CCCCC2)C1)NCC(F)(F)F | -6.4% |
| CC1COCCN1Cc1nc(Cc2ccccc2)no1 (stereo not drawn) | 5.17% |
| CC(C)CC1SCC(=O)Nc2c1cnn2-c1ccc(F)cc1 (stereo not drawn) | 6.82% |
| COc1ccc(C(=O)N2CCCCC2c2ccccn2)c(OC)n1 (stereo not drawn) | -0.649% |
| CCc1nnc(Nc2cccc(C3CCN(C(=O)CN(C)C)CC3)n2)s1 | -39.1% |
| CC(c1ccc(F)cc1F)N1CCN(CCN2CCCC2=O)CC1 (stereo not drawn) | -5.61% |
| O=C(NC1(C(=O)NCC2CC2)CCCC1)C1Cc2cc(F)ccc2O1 (stereo not drawn) | 8% |

| Compound | cytotoxicity at 10 µM |
| --- | --- |
| Cn1c(CO)nnc1CC1CCN(Cc2ccc(C#N)cc2)CC1 | 4.98% |
| COCCn1c(CN2CCCO2)cnc1S(=O)(=O)CC1CCCCC1 | -8.62% |
| CC(C)CCN1C2(CCN(C(=O)N(C)C)C2)c2ccccc2S1(=O)=O (stereo not drawn) | 2.11% |
| COCCOCCNC(=O)N1CCN(c2ccccc2C#N)CC1 | 6.39% |
| Cn1nc(C(C)(C)C)cc1NC(=O)CSc1nnc[nH]1 | 0.353% |
| COc1cc(CSc2nnc(C)n2CC(N)=O)ccc1SC | -7.91% |
| CC(C)C(=O)N1CCC(c2c(C(N)=O)sc3ccccc23)C1 (stereo not drawn) | -2.66% |
| Fc1ccc(CN2CCCC(Cn3cncn3)C2)c2ncccc12 (stereo not drawn) | -12.4% |
| CSc1cccc(CN(C)C(=O)Cn2ncc(N(C)C)cc2=O)c1 | 0.0849% |
| O=C(NCCSc1cnn[nH]1)c1c[nH]nc1C1CCCCC1 | -5.03% |
| Cc1ccccc1N1CCN(C(=O)c2ccc[nH]2)C(C)C1 (stereo not drawn) | -8.68% |
| CC(C)N1CCC2(CC1)CC(NCc1ccccn1)c1ccccc1O2 (stereo not drawn) | 0.806% |
| CC(=O)Nc1ccc(Oc2cc(C)nc(C3CCCNC3)c2)cc1 (stereo not drawn) | 2.58% |
| CCC(C)N(Cc1cccnc1)Cc1ccccc1Cn1cccn1 (stereo not drawn) | -43% |
| CC(O)CCN(C)C(=O)Nc1cc(F)cc(Br)c1 (stereo not drawn) | 4.12% |
| CC(=O)c1c(C)nn(CC(=O)Nc2ccc(Br)cc2)c1C | -9.87% |
| COCCN1CCC(CNC(=O)C2(NC(C)=O)CCCCC2)CC1 | 5.46% |
| CNC(=O)N1CCCCC1CCNS(C)(=O)=O (stereo not drawn) | -3.41% |
| CN1CCC2(CC1)CN(C(=O)c1ccncc1)Cc1ccccc12 | -86.3% |
| CS(=O)(=O)c1cccc(S(=O)(=O)NC(=O)CC2CCCC2)c1 | -7.59% |
| O=C(COc1cccc2c1CCC2=O)NCc1ccccc1F | -5.33% |
